Compound activity (PubChem BioAssay)
PLCb3 inh: human PLC-beta3 inhibitors, primary screen, biochemical, fluorescence. 1-phosphatidylinositol 4,5-bisphosphate phosphodiesterase beta-3 (Homo sapiens), Q01970. Purified PLC-beta3, fluorogenic substrate. inhibition, % at 12.2 µM. 370,000 compounds, 0.18% hits. AID 720704, 2013; in the data active = inhibition above about 11%;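 note: 0% = median of compound wells on plate and 100% = full blocker control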
Tn6 DDE FP: inhibitors of Tn6 peptide binding to fibrin DD(E), primary screen, biochemical, fluorescence polarization, human fibrin, Tn6 probe. Fibrin DD(E) TRITC-Tn6 fluorescence polarization displacement. inhibition, % at 8.3 µM. 370,000 compounds, 0.21% hits. AID 720509, 2013;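 active = inhibition above a per-campaign cutoff: mean of compounds within control limits plus 3 SD, cut at about 15% in these data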;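 note: 0% = median of all compound wells on the plate and 100% = blocking peptide control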
Target sequence (P02675 whole entry, looked up): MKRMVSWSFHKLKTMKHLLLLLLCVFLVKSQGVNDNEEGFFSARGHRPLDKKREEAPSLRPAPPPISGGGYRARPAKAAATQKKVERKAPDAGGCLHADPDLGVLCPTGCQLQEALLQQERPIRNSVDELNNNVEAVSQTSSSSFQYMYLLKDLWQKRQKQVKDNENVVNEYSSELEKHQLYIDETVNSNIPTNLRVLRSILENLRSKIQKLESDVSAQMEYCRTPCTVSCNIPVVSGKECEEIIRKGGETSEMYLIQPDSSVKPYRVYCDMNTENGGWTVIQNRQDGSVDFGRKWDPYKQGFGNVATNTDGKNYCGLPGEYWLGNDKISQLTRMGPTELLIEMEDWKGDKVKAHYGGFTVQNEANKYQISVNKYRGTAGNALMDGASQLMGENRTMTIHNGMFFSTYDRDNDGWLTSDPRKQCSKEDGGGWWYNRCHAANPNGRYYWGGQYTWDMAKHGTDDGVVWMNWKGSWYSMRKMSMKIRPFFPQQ
NRP1-CendR mod: modulators of CendR peptide binding to NRP-1, primary screen, biochemical, fluorescence polarization, uHTS. Neuropilin-1 (Homo sapiens), O14786. FAM-RPARPAR peptide binding to NRP-1. inhibition, % at 25 µM. 360,000 compounds, 0.85% hits. AID 602438, 2012;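 active = inhibition or corrected inhibition above about 18%, plus a signal ratio from 0.5 to 1.5, limit read from the data, passing the limit was not always enough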
PLCg1 inh: PLC-gamma1 enzyme inhibitors, primary screen, biochemical, fluorescence, purified enzyme; inhibition, % at 12.2 µM; fluorogenic substrate; 370,000 compounds, 0.84% hits; 1-phosphatidylinositol 4,5-bisphosphate phosphodiesterase gamma-1 (Homo sapiens), P19174; in the data active = inhibition above about 9.5%
proKLK7 act: proKLK7 zymogen activators, primary screen, biochemical, fluorescence intensity; Kallikrein-7 (Homo sapiens), P49862; activation, % at 7 µM; purified proKLK7, EDANS-DABCYL substrate fluorescence; 100% is mature enzyme control, 0% vehicle; 370,000 compounds, 0.9% hits;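 active = activation above the mean of all tested compounds plus 3 SD, computed per campaign excluding outliers beyond control limits, cut at about 13% in these data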
Tn7 DDE FP: inhibitors of Tn7 peptide binding to fibrin DD(E), primary screen, biochemical, fluorescence polarization, human fibrin, Tn7 probe | FP displacement of FITC-Tn7 peptide from fibrin DD(E); 0% = median of compound wells per plate | inhibition, % at 8.3 µM | 370,000 compounds, 0.13% hits | AID 720508, 2013;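 active = inhibition above the mean of compounds falling within the control limits plus 3 SD of them, cut at about 14% in these data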;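 note: 0% = plate median of compound wells and 100% = 10 µM Aha-Tn7 peptide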
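Test system – human fibrin DD(E) · Times – 10 min preincubation, 3 h with tracer, room temperature · Detection – fluorescence polarization of the labelled Tn7 tracer · Measure – percent inhibition normalized to high-control wells · Benchmarks – high control wells with 10 µM unlabelled Aha-Tn7 peptide (full inhibition) · Repeats – singlicate testing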
Starred values were filed as active, the others as inactive; i = inactive; x = no result shown. The list is not random: actives were taken first. Their share in the collection is about 3%.

SMILES	PLCb3 inh	Tn6 DDE FP	NRP1-CendR mod	PLCg1 inh	proKLK7 act	Tn7 DDE FP
O=C(c1ccc(S(=O)(=O)N2CCOCC2)cc1)N1CCc2ccccc21	-7	-2	24*	3	0	2
COc1cccc(CC(NC(C)=O)C(=O)NC2CCN(C(=O)c3ccc(Cl)cc3)CC2)c1 (stereo unspecified)	-7	10	19*	0	1	9
COC(=O)[C@]12C[C@H](CC(=O)NCC3CCCCC3)C(=O)N(Cc3cccc4ccccc34)C1=C[C@H](COCc1ccccc1)O[C@@H]2C	3	2	x	-1	0	-2
COc1ccc(C(C(=O)N(C)C2CCCC2)N(Cc2ccc(F)cc2)C(=O)c2sccc2Cl)cc1OC (stereo unspecified)	2	3	x	-2	0	9
COc1ccc(C(C(=O)NC2CCCCC2)N(C(=O)c2sc(C)nc2C)c2ccccc2C)cc1 (stereo unspecified)	9	-3	-2	9.9*	1	-4
CN(Cc1ccccc1)C(=O)OCc1cn(Cc2ccccc2F)nn1	0	-2	x	-2	1	-3
CC(=O)Nc1nc2ccccc2n1CCN(C)C	13*	-5	8	3	0	-5
Cc1ccc(/C=C2/SC(=O)NC2=S)o1	x	x	53*	x	x	x
CCCC(=O)Nc1ccc2oc(-c3cncc(Br)c3)nc2c1	-190	4	11	-147	4	-1
CCOC(=O)CCc1c(C)c2ccc(O)cc2oc1=O	i	-8	2	i	45*	6
CN1CCCc2cc3c(C(F)(F)F)cc(=O)oc3nc21	i	6	38*	i	-25	11
CNC(=O)COC(=O)c1ccc([N+](=O)[O-])cc1Cl	-3	2	7	3	1	-4
COc1ccccc1CN(C)C(=O)C1CCCN(c2nc3ccccc3o2)C1 (stereo unspecified)	-4	-4	x	-6	1	6
CC(C)(C)S(=O)N1Cc2cc(C(=O)NCc3ccc(Oc4ccccc4)cc3)nc(-c3cccc(-c4cc5ccccc5o4)c3)c2[C@H]1CCO (stereo partly specified)	-13	17*	-5	-12	-1	4
CCN(CC)C(=O)Cn1cc(C(=O)C(=O)N2CCN(c3ccccc3)CC2)c2ccccc21	-7	-9	25*	5	0	3
O=C(c1ccccc1F)N1CCN(C(=O)C(c2ccccc2)c2ccccc2)CC1	-4	-1	22*	1	1	3
CCOc1c2ccc(C(=O)NCCc3cccs3)cc2nn1CC	i	0	25*	-367	12	5
C#CCOCCOCCOCCNc1nc(N2CCN(C(=O)Cn3cc(CCCN=C(N)N)nn3)CC2)nc(N2CCN(C(=O)Cn3cc(CC(C)O)nn3)CC2)n1 (stereo unspecified)	0	1	25*	1	0	7
C=CCn1c(NC(=O)c2ccccc2)nc2ccccc21	-12	1	26*	-6	-1	-3
COC1=C(Br)C(=O)c2ncccc2C1=O	4	5	36*	5	1	-6
O=C(COc1ccc(Cl)cc1Cl)Nc1ccccn1	1	7	-4	1	1	3
CC(=O)N1CCSc2ccc(S(=O)(=O)Nc3ccc(C)cc3)cc21	-4	-1	22*	4	0	-3
Cc1cc(Cl)ccc1OCC(=O)N/N=C/c1ccc[nH]1	2	6	x	-1	x	3
O=C(NCCCN1CCOCC1)C(=O)NCC1CCCO1 (stereo unspecified)	1	-16	-2	2	0	-1
CCCC[n+]1ccn(C2=C([O-])c3ccccc3C(=O)/C2=N\S(=O)(=O)c2ccc(Br)cc2)c1	4	2	4	3	-1	-4
SMILES	PLCb3 inh	Tn6 DDE FP	NRP1-CendR mod	PLCg1 inh	proKLK7 act	Tn7 DDE FP
CC(C)C[C@@H](NC(=O)OC(C)(C)C)C(=O)N1O[C@]23C=C[C@]14C[C@@H](O)CC[C@]4(C)C2CC[C@]1(C)[C@@H]([C@H](C)/C=C/[C@H](C)C(C)C)CC[C@H]13 (stereo partly specified)	1	-5	x	2	0	-4
CC1CCC/C(=C\Nc2ccc3c(c2)OCO3)C1=O (stereo unspecified)	-28	11	-5	-23	0	4
Cc1ccc(Nc2cc(C)nc3ccc(C)cc23)cc1	-11	5	21*	-3	0	2
Cc1ccc(C(=O)N2CCN(c3ccc(C(F)(F)F)cn3)CC2)cc1	2	-6	1	-1	0	0
CC(C)C1COC(c2cccn2Cc2ccccc2Cl)=N1 (stereo unspecified)	2	1	4	0	0	-8
N#Cc1ccc(Cn2ccc3ccc(-c4ccc5ccn(C(=O)C6CCCCC6)c5c4)cc32)cc1	-143	1	x	-103	-1	5
CNc1cncc(-c2c(OC)cccc2OC)n1	-317	-6	-13	-241	12	1
O=C(COc1ccc(Br)cc1CO)Nc1ccc(F)cc1	5	-3	26*	0	0	6
Cc1cc(C)n2c(Nc3ccc4c(c3)OCCO4)c(-c3ccccn3)nc2n1	-62	2	21*	-46	1	2
CCOC(=O)C(=CN(CCc1ccccc1)CC(=O)OC)C(=O)OCC	5	4	26*	2	-1	-7
COC(=O)[C@]1(CNC(C)=O)CC(=O)N(C)[C@@H]1c1ccccc1	2	0	x	0	0	-6
COc1ccc(CCn2c(=N)c(C(=O)NCC3CCCO3)cc3c(=O)n4cccc(C)c4nc32)cc1 (stereo unspecified)	-63	-8	-5	-32	0	8
CCNC(=O)c1cc2c(=O)n3cccc(C)c3nc2n(Cc2ccc(C)cc2)c1=N	-312	-3	-1	-287	-6	-4
Cc1cc(F)ccc1S(=O)(=O)Nc1ccccc1C(=O)NCc1ccccn1	-38	-2	0	-29	1	0
Oc1ccc(C[C@H]2CN([C@@H](Cc3ccccc3)CN3CCCC3CN3C(=S)NC[C@@H]3Cc3ccccc3)C(=S)N2CC2CCCCC2)cc1 (stereo partly specified)	2	-8	-4	4	0	-6
CCc1ccc(C2CC(=O)N(c3cccc(F)c3)C3=C2C(=O)OC3)cc1 (stereo unspecified)	-2	-1	27*	2	0	1
CCOC(=O)C(=CNc1ccc(O)c(C(=O)OC)c1)C(=O)OCC	-89	5	25*	-56	4	-1
CC1CN(c2nc3ccccc3nc2SCC(=O)N2CCN(S(=O)(=O)c3ccccc3)CC2)CC(C)O1 (stereo unspecified)	-24	-1	x	-22	-3	4
COC(=O)C1CN(Cc2cn(CCOC(C)=O)nn2)CCS(=O)(=O)N1Cc1ccc(C)cc1 (stereo unspecified)	2	3	x	-1	1	2
